According to ChEMBL document CHEMBL5154918, “Synthesis and Biological Characterization of a Series of 2-Sulfonamidebenzamides as Allosteric Modulators of MrgX1” (ACS Med Chem Lett, 2022):

Key:
[1] = molecular target: T1, Mas-related G-protein coupled receptor member X1 (Homo sapiens, UniProt Q96LB2); experiment: Positive allosteric modulator activity at human MRGPRX1 expressed in HEK293 cells assessed as maximal efficacy at 5 uM in presence of BAM8-22 by Fluo4-dye based FLIPR assay relative to control; format: cell-based
T1 sequence (Q96LB2 whole entry): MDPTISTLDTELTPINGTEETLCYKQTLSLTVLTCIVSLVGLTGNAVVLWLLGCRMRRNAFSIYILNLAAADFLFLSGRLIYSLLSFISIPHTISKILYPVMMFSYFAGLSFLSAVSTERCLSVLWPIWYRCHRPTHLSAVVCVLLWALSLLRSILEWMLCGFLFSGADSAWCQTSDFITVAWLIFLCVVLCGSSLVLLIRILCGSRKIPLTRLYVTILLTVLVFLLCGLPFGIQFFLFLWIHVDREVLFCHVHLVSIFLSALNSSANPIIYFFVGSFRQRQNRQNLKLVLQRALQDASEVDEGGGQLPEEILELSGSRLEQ

[2] = molecular target: T1, Mas-related G-protein coupled receptor member X1; experiment: Positive allosteric modulator activity at human MRGPRX1 expressed in HEK293 cells in presence of BAM8-22 by Fluo4-dye based FLIPR assay; format: cell-based
Method in brief: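 HEK293 cells expressing MrgX1. Compounds tested in the presence of 10 nM BAM8-22. Emax normalized to control compound ML382; mean ± SEM of n = 2 experiments.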

[3] = Microsomal stability in human liver microsomes assessed as intrinsic clearance; format: ADME, Microsome; conditions: read-out: CLH
Method in brief: (§1)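 Intrinsic clearance measured in human and mouse liver microsomes. Hepatic clearance predicted from it with the well-stirred organ CL model, binding terms excluded.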

[4] = Microsomal stability in mouse liver microsomes assessed as intrinsic clearance; format: ADME, Microsome; conditions: read-out: CLH; method in brief: as §1
[5] = Plasma protein binding in human assessed as unbound fraction; format: ADME, cell-free; conditions: read-out: PPB
Method in brief: (§2)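 Equilibrium dialysis in human and mouse plasma; results expressed as […] fraction unbound.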

[6] = Plasma protein binding in mouse assessed as unbound fraction; format: ADME, cell-free; conditions: read-out: PPB; method in brief: as §2
[7] = Volume of distribution at steady state in Sprague-Dawley rat at 0.25 mg/kg, iv bolus injection administered as cassette dose; format: ADME, organism-based; conditions: in vivo, read-out: Vdss
Method in brief: (§3)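 Male Sprague–Dawley rats, 5-in-1 cassette, 0.25 mg/kg IV of each test article in DMSO:PEG400:EtOH:Saline (5:48:10:37). Plasma sampled at 0.0833, 0.25, 0.5, 1, 3, 4, 8 and 24 h, plus Day 2 at 0.25 h post dose.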

[8] = AUC in Sprague-Dawley rat at 0.25 mg/kg, iv bolus injection administered as cassette dose; format: ADME, organism-based; set-up: dose 0.25 mg/kg, route iv; conditions: in vivo; method in brief: as §3
[9] = Half life in Sprague-Dawley rat at 0.25 mg/kg, iv bolus injection administered as cassette dose; format: ADME, organism-based; conditions: in vivo; method in brief: as §3
[10] = Clearance in Sprague-Dawley rat at 0.25 mg/kg, iv bolus injection administered as cassette dose; format: ADME, organism-based; conditions: in vivo; method in brief: as §3
Translocator protein = Translocator protein (Homo sapiens, UniProt P30536); experiment: Binding affinity to peripheral benzodiazepine receptor (unknown origin)
Translocator protein, sequence (P30536 whole entry): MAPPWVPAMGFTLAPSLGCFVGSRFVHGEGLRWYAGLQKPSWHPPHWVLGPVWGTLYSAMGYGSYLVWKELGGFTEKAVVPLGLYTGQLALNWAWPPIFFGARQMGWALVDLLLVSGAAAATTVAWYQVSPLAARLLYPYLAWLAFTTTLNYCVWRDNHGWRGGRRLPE

[11] = Drug concentration in Sprague-Dawley rat plasma at 0.25 mg/kg measured up to 48.25 hrs; format: ADME, organism-based
Method in brief: (§4)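 Brain sampled on Day 2 at 0.25 h, with matching plasma, after a 0.25 mg/kg IV cassette dose (5-in-1) in male Sprague–Dawley rats. Vehicle was DMSO:PEG400:EtOH:Saline (5:48:10:37). Kp is total brain/plasma concentration ratio.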

[12] = Drug concentration in Sprague-Dawley rat brain at 0.25 mg/kg measured up to 48.25 hrs; format: ADME, organism-based; conditions: read-out: Ct; method in brief: as §4
[13] = Ratio of drug concentration in brain to plasma in Sprague-Dawley rat at 0.25 mg/kg measured after 15 mins; format: ADME, organism-based; conditions: brain and plasma; method in brief: as §4
[14] = Half life in mouse at 2 mg/kg, ip administered as discrete dose; format: ADME, organism-based; conditions: in vivo
Method in brief: (§5)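 Discrete (single-compound) mouse PK, dosed IP at 2 mg/kg in 10% DMSO/10% cremophor EL/30% PEG400/50% water. Plasma and brain concentrations measured; brain:plasma ratio reported.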

[15] = Tmax in mouse at 2 mg/kg, ip administered as discrete dose; format: ADME, organism-based; conditions: in vivo; method in brief: as §5
[16] = Cmax in mouse at 2 mg/kg, ip administered as discrete dose; format: ADME, organism-based; set-up: dose 2 mg/kg, route ip; conditions: in vivo; method in brief: as §5
[17] = AUC in mouse at 2 mg/kg, ip administered as discrete dose; format: ADME, organism-based; set-up: dose 2 mg/kg, route ip; conditions: in vivo; method in brief: as §5
[18] = Ratio of drug concentration in brain to plasma in mouse at 2 mg/kg, ip administered as discrete dose; format: ADME, organism-based; conditions: brain and plasma, read-out: BPR; method in brief: as §5
D(1B) dopamine receptor = D(1B) dopamine receptor (Homo sapiens, UniProt P21918); experiment: Binding affinity to D5 receptor (unknown origin)
D(1B) dopamine receptor, sequence (P21918 whole entry): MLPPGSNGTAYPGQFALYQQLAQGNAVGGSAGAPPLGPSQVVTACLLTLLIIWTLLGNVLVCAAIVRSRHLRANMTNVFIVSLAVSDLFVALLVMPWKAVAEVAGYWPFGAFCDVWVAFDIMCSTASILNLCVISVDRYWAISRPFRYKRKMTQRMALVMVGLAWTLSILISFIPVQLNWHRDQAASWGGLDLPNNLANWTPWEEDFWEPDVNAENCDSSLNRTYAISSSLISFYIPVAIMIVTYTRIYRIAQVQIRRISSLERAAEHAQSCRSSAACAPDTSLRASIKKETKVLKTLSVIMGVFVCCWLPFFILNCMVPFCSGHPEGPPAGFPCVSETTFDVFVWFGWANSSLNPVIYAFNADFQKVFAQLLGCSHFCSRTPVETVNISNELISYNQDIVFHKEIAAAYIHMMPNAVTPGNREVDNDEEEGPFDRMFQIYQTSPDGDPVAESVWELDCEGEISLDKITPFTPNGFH

Histamine H1 receptor = Histamine H1 receptor (Homo sapiens, UniProt P35367); experiment: Binding affinity to H1 receptor (unknown origin)
Histamine H1 receptor, sequence (P35367 whole entry): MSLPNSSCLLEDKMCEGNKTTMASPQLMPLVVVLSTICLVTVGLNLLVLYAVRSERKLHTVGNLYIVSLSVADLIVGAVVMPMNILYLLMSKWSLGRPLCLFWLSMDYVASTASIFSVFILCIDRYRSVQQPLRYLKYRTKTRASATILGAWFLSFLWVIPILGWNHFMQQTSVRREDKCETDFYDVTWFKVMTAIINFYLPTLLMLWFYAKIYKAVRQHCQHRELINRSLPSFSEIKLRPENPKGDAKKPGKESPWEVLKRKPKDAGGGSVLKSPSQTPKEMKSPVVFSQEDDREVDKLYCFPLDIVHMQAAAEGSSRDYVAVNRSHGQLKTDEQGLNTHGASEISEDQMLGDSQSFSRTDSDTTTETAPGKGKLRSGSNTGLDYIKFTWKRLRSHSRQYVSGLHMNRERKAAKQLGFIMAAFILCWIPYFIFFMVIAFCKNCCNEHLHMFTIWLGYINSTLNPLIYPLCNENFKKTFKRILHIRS

[19] = filed as positive allosteric modulator

Row | Emax [1, 19] | EC50 [2] | CLint scaled [3] | CLint scaled [4] | fraction unbound [5] | fraction unbound [6] | SMILES | also measured
1 | 82.2% | 14 nM | 79.1 mL/min/kg | 1660 mL/min/kg | 0.004 | 0.022 | CCOc1ccc(F)cc1NC(=O)c1ccccc1NS(=O)(=O)C1CC1 | Vd [7]: 0.52 L/kg; AUC [8]: 119 ng·h/mL; half-life [9]: 28.8 min; clearance [10]: 36.7 mL/min/kg; Ki (Translocator protein): 271 nM; concentration at 48.25 h [11]: 79.6 ng/mL; concentration at 48.25 h [12]: 23.6 ng/g; Kp at 0.25 h [13]: 0.29; half-life [14]: 10.8 min; Tmax [15]: 10.2 min; Cmax [16]: 259 ng/mL; AUC [17]: 69 ng·h/mL; Kp [18]: 0.32; Ki (D(1B) dopamine receptor): > 4000 nM; Ki (Histamine H1 receptor): > 4000 nM
2 | 80.8% | 506 nM | 116 mL/min/kg | 4890 mL/min/kg | < 0.003 | 0.015 | CCCOc1ccccc1NC(=O)c1ccccc1NS(=O)(=O)C1CC1 | 
3 | 100% | 124 nM | 61.9 mL/min/kg | 1060 mL/min/kg | 0.004 | 0.017 | CCOc1ccccc1NC(=O)c1ccccc1NS(=O)(=O)C1CC1 | 
4 | 53.4% | 14200 nM |  |  |  |  | O=C(Nc1cccc2occc12)c1ccccc1NS(=O)(=O)C1CC1 | 
5 |  | 9010 nM |  |  |  |  | O=C(Nc1cccc2c1OCCO2)c1ccccc1NS(=O)(=O)C1CC1 | Emax [1]: 37.9%
6 | 66.3% | 1040 nM | 74.9 mL/min/kg | 1460 mL/min/kg | < 0.003 | 0.026 | Cc1cc2cccc(NC(=O)c3ccccc3NS(=O)(=O)C3CC3)c2o1 | 

Further lines, the molecule ahead of its results:

Row | SMILES | Emax [1, 19] | EC50 [2] | CLint scaled [3] | CLint scaled [4] | fraction unbound [5] | fraction unbound [6] | also measured
7 | CCOc1ccc(F)cc1NC(=O)c1cc(Cl)ccc1NS(=O)(=O)C1CC1 | 104% | 55 nM | 138 mL/min/kg | > 2400 mL/min/kg | 0.001 | 0.003 | 
8 | CCOc1ccc(F)cc1NC(=O)c1cc(C)ccc1NS(=O)(=O)C1CC1 | 106% | 69 nM | 114 mL/min/kg | 1100 mL/min/kg | 0.003 | 0.012 | Vd [7]: 1.2 L/kg; AUC [8]: 66.2 ng·h/mL; half-life [9]: 25.2 min; clearance [10]: 63.1 mL/min/kg; concentration at 48.25 h [11]: 61.5 ng/mL; concentration at 48.25 h [12]: 35.1 ng/g; Kp at 0.25 h [13]: 0.57; Ki (Histamine H1 receptor): 1090 nM
9 | O=C(Nc1ccccc1OCC(F)(F)F)c1ccccc1NS(=O)(=O)C1CC1 | 95% | 502 nM | 40.2 mL/min/kg | 979 mL/min/kg | 0.004 | 0.022 | 
10 | CCOc1ccccc1NC(=O)c1cc(F)ccc1NS(=O)(=O)CC | 107% | 98 nM | 36 mL/min/kg | 269 mL/min/kg | 0.002 | 0.041 | 
11 | CCOc1ccc(F)cc1NC(=O)c1cc(F)ccc1NS(=O)(=O)C1CC1 | 127% | 13 nM | 59.4 mL/min/kg | 980 mL/min/kg | 0.002 | 0.011 | Vd [7]: 0.34 L/kg; AUC [8]: 304 ng·h/mL; half-life [9]: 24.6 min; clearance [10]: 14.1 mL/min/kg; Ki (Translocator protein): 71 nM; concentration at 48.25 h [11]: 297 ng/mL; concentration at 48.25 h [12]: 55.9 ng/g; Kp at 0.25 h [13]: 0.19; half-life [14]: 7.2 min; Tmax [15]: 10.2 min; Cmax [16]: 1280 ng/mL; AUC [17]: 426 ng·h/mL; Kp [18]: 0.2
12 | CCOc1ccccc1NC(=O)c1cc(F)ccc1NS(=O)(=O)C1CC1 | 102% | 173 nM | 45.4 mL/min/kg | 383 mL/min/kg | 0.004 | 0.041 | 
13 | CCOc1ccccc1NC(=O)c1cc(C)ccc1NS(=O)(=O)C1CC1 | 104% | 103 nM | 75.1 mL/min/kg | 410 mL/min/kg | 0.003 | 0.043 | 
14 | CCOc1ccc(F)cc1NC(=O)c1cc(C)ccc1NS(=O)(=O)CC | 128% | 80 nM | 69.3 mL/min/kg | 1000 mL/min/kg | 0.003 | 0.014 | 
15 | CCOc1ccccc1NC(=O)c1cc(Cl)ccc1NS(=O)(=O)C1CC1 | 110% | 54 nM | 130 mL/min/kg | 1470 mL/min/kg | 0.001 | 0.001 | 
16 | CCS(=O)(=O)Nc1ccccc1C(=O)Nc1ccc(F)cc1OCC(F)(F)F | 91.4% | 1400 nM | 80 mL/min/kg | 1210 mL/min/kg | 0.005 | 0.021 | 
17 | CCS(=O)(=O)Nc1ccc(F)cc1C(=O)Nc1ccccc1OCC(F)(F)F | 100% | 435 nM |  |  |  |  | 
18 | CCOc1ccc(F)cc1NC(=O)c1cc(F)ccc1NS(=O)(=O)CC | 136% | 31 nM | 69.1 mL/min/kg | 1240 mL/min/kg | 0.002 | 0.001 | 
19 | CCOc1ccccc1NC(=O)c1ccc(F)cc1NS(=O)(=O)C1CC1 | 67.6% | 860 nM |  |  |  |  | 
